Measurements published in ChEMBL document CHEMBL1122171, “Hypobetalipoproteinemic agents. 3. Variation of the polycyclic portion of 4-(1-adamantyloxy)aniline” (1982).

Assays:
Assay type in all cases: functional
[1] = Ratio of heparin precipitating lipoproteins level to cholesterol level was determined
Outline: (§1)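 Cholesterol-cholic acid fed rats given each compound at 50 (mg/kg)/day in 0.25% aqueous methylcellulose vehicle. Serum total cholesterol, heparin precipitating lipoproteins (HPL) and HPL/cholesterol ratio measured. Values expressed as T/C, the treated-group mean divided by the control mean. Significance vs control set at p < 0.05. Food intake and weight gain monitored. Active compounds retested for confirmation.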

Rattus norvegicus [2] = assay: Hypobetalipoproteinemic activity was determined in diet-induced hypercholesterolemic rats at a dose of 0.17 (mmol/kg)/day (heparin precipitating lipoproteins level was determined); outline: as §1
Rattus norvegicus [3] = assay: Hypobetalipoproteinemic activity was determined in diet-induced hypercholesterolemic rats at a dose of 0.17 (mmol/kg)/day (total cholesterol level was determined); outline: as §1
Rattus norvegicus [4] = assay: Hypobetalipoproteinemic activity was determined in diet-induced hypercholesterolemic rats at a dose of 0.22 (mmol/kg)/day (heparin precipitating lipoproteins level was determined); outline: as §1
Rattus norvegicus [5] = assay: Hypobetalipoproteinemic activity was determined in diet-induced hypercholesterolemic rats at a dose of 0.22 (mmol/kg)/day (total cholesterol level was determined); outline: as §1
Rattus norvegicus [6] = assay: Hypobetalipoproteinemic activity was determined in diet-induced hypercholesterolemic rats at a dose of 0.19 (mmol/kg)/day (heparin precipitating lipoproteins level was determined); outline: as §1
Rattus norvegicus [7] = assay: Hypobetalipoproteinemic activity was determined in diet-induced hypercholesterolemic rats at a dose of 0.19 (mmol/kg)/day (total cholesterol level was determined); outline: as §1
Rattus norvegicus [8] = assay: Hypobetalipoproteinemic activity was determined in diet-induced hypercholesterolemic rats at a dose of 0.18 (mmol/kg)/day (total cholesterol level was determined); outline: as §1
Rattus norvegicus [9] = assay: Hypobetalipoproteinemic activity was determined in diet-induced hypercholesterolemic rats at a dose of 0.18 (mmol/kg)/day (heparin precipitating lipoproteins level was determined); outline: as §1

Nc1ccc(OC23CC4CC5C6CC(CC52)CC3C6C4)cc1
Ratio [1]: 0.66 | T/C (Rattus norvegicus [2]): 0.35 | T/C (Rattus norvegicus [3]): 0.53

CCCC(C)(C)Oc1ccc(N)cc1.Cl
Ratio [1]: 0.92 | T/C (Rattus norvegicus [4]): 0.78 | T/C (Rattus norvegicus [5]): 0.84

Nc1ccc(OC23CC4C5CC6CC4C(C2)C(C6)C5C3)cc1
Ratio [1]: 0.62 | T/C (Rattus norvegicus [2]): 0.19 | T/C (Rattus norvegicus [3]): 0.31

Nc1ccc(OC23CCCCC2CCCC3)cc1 (stereo in doubt; 14)
Ratio [1]: 0.97

CCCCCC(C)(C)Oc1ccc(N)cc1.Cl
Ratio [1]: 0.94 | T/C (Rattus norvegicus [6]): 0.96 | T/C (Rattus norvegicus [7]): 1.02

Cl.Nc1ccc(OC23CCCCC2CCCC3)cc1 (stereo in doubt; 17)
T/C (Rattus norvegicus [8]): 1.38 | T/C (Rattus norvegicus [9]): 1.24

CCCCCCCC(C)(C)Oc1ccc(N)cc1.Cl
Ratio [1]: 0.86 | T/C (Rattus norvegicus [2]): 0.84 | T/C (Rattus norvegicus [3]): 0.98

Cl.Nc1ccc(OC23CCCCC2CCCC3)cc1 (stereo in doubt; 14)
T/C (Rattus norvegicus [8]): 0.92 | T/C (Rattus norvegicus [9]): 0.89

Nc1ccc(OC23CCCCC2CCCC3)cc1 (stereo in doubt; 17)
Ratio [1]: 0.9
